Experimental data reported in ChEMBL document CHEMBL3244398, “Oxidative and cardiovascular studies on natural and synthetic catecholamines” (J Med Chem, 1978).

Columns and labels:
Rattus norvegicus = assay: Acute pressor activity in iv dosed Sprague-Dawley rat assessed as duration of arterial systolic blood pressure by 30 mmHg maintenance; type: functional, Artery
Method in brief: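 Iv jugular-cannula dosing was used in male normotensive Sprague-Dawley rats (380 ± 20 g), with arterial pressure recorded by carotid cannula and transducer. Six doses over a tenfold range were each given to four animals. Duration is the seconds for which blood pressure was […].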

SMILES	Time (Rattus norvegicus) [s]	pKa (physchem)
C[C@H](N)Cc1ccc(O)c(O)c1	34	–
C[C@@H](N)Cc1ccc(O)c(O)c1	20	–
CC(N)Cc1ccc(O)c(O)c1 (racemic)	22	10
CNCC(C)c1ccc(O)c(O)c1 (racemic)	28	10.5
CC(CN)c1ccc(O)c(O)c1.Cl (racemic)	29	10
CNCC(OC)c1ccc(O)c(O)c1.Cl (racemic)	21	9.5
NCC(O)c1ccc(O)c(O)c1 (racemic)	32	9
CNCCc1ccc(O)c(O)c1 [DEOXIEPINEPHRINE]	18	10.5
CNC [DIMETHYLAMINE]	–	10.8
NCCc1ccc(O)c(O)c1 [DOPAMINE]	32	10
CNC[C@H](O)c1ccc(O)c(O)c1 [EPINEPHRINE]	12	9.5
CN [METHYLAMINE]	–	10.6
NC[C@H](O)c1ccc(O)c(O)c1 [NOREPINEPHRINE]	32	–
